# Measurements: ChEMBL document CHEMBL1143930, “S-Euglobals: biomimetic synthesis, antileishmanial, antimalarial, and antimicrobial activities” (Bioorg Med Chem, 2008)
# Activity calls are given as the source filed them. No cut-off for these calls is given here.
# Columns and labels:
# Leishmania donovani = experiment: Antileishmanial activity against Leishmania donovani promastigotes after 48 hrs by Alamar blue assay; type: functional, organism-based
# How it was run: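 L. donovani promastigotes were grown in RPMI 1640 with 10% fetal calf serum at 26 C. A 3-day-old culture was diluted to 5 × 10^5 promastigotes/mL, and drug dilutions were made directly in the cell suspension. After 48 h at 26 C, growth was read by Alamar Blue fluorescence (ex 544/em 590 nm). IC50 and IC90 came from percent growth versus concentration curves.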
# BT-549 [1] = experiment: Cytotoxicity against human BT549 cells by neutral red assay; type: functional, cell-based
# How it was run: (§1)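 Cells were seeded at 25,000 per well and incubated 24 h. Test samples were added at a range of concentrations, followed by a further 48 h incubation. Viable cells were quantified by Neutral Red uptake, and IC50 was read from dose curves of percent growth versus concentration.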
# SK-OV-3 [2] = experiment: Cytotoxicity against human SK-OV3 cells by neutral red assay up to 25 ug/mL; type: functional, cell-based; how it was run: as §1
# Plasmodium falciparum [3] = experiment: Antimalarial activity against chloroquine-sensitive Plasmodium falciparum D6 by LDH release assay; type: functional, organism-based
# How it was run: (§2)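 Infected red cells (W2 or D6), 2% parasitemia, 2% hematocrit, in RPMI 1640 with 10% human serum and 60 µg/mL amikacin, exposed to serial sample dilutions. Incubated 72 h at 37 C under 90% N2/5% O2/5% CO2. Parasite LDH measured with Malstat reagent (30 min, room temperature), then NBT/PES 1 h in dark, stopped with 5% acetic acid, read at 650 nm. IC50 from dose-response curves.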
# KB = experiment: Cytotoxicity against human KB cells by neutral red assay up to 25 ug/mL; type: functional, cell-based; how it was run: as §1
# [4] = Cytotoxicity against pig LLC-PK11 cells by neutral red assay up to 25 ug/mL; type: cell-based, Sus scrofa; how it was run: as §1
# SK-MEL [5] = experiment: Cytotoxicity against human SKMEL cells by neutral red assay up to 25 ug/mL; type: functional, cell-based; how it was run: as §1
# [6] = Selectivity index, ratio of IC50 for african green monkey (Cercopithecus aethiops) Vero cells to IC50 for Plasmodium falciparum D6; type: functional
# How it was run: (§3)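 The index is IC50 in Vero cells (Neutral Red, 48 h exposure) divided by IC50 against P. falciparum D6 or W2. For the parasite assay, infected erythrocytes at 2% parasitemia and 2% hematocrit in RPMI 1640 with 10% human serum were incubated 72 h at 37 C under 90% N2, 5% O2, 5% CO2. Parasite LDH was measured with Malstat plus NBT/PES at 650 nm.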
# Vero [7] = experiment: Cytotoxicity against african green monkey Vero cells by neutral red assay up to 25 ug/mL; type: cell-based; conditions: chlorocebus sabaeus; how it was run: as §1
# [8] = Selectivity index, ratio of IC50 for african green monkey (Cercopithecus aethiops) Vero cells to IC50 for Plasmodium falciparum W2; type: functional; how it was run: as §3
# Aspergillus fumigatus = experiment: Antifungal activity against Aspergillus fumigatus; type: functional, organism-based
# How it was run: (§4)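 Modified NCCLS broth microdilution. Samples in DMSO were serially diluted in 0.9% saline and tested in duplicate. Inocula were matched to the 0.5 McFarland standard by absorbance at 630 nm, then diluted in broth. Growth, solvent and media controls were included. Plates were read at 630 nm before and after incubation, and IC50 was taken from percent growth versus concentration.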
# Plasmodium falciparum [9] = experiment: Antimalarial activity against chloroquine-resistant Plasmodium falciparum W2 by LDH release; type: functional, organism-based; how it was run: as §2
# Cryptococcus neoformans = experiment: Antifungal activity against Cryptococcus neoformans; type: functional, organism-based; how it was run: as §4
# Candida albicans = experiment: Antifungal activity against Candida albicans; type: functional, organism-based; how it was run: as §4
# SK-MEL [10] = experiment: Cytotoxicity against human SKMEL cells by neutral red assay; type: functional, cell-based; how it was run: as §1
# BT-549 [11] = experiment: Cytotoxicity against human BT549 cells by neutral red assay up to 25 ug/mL; type: functional, cell-based; how it was run: as §1
# Vero [12] = experiment: Cytotoxicity against african green monkey Vero cells by neutral red assay; type: cell-based; conditions: chlorocebus sabaeus; how it was run: as §1
# [13] = Cytotoxicity against pig LLC-PK11 cells by neutral red assay; type: cell-based; conditions: Sus scrofa; how it was run: as §1
# SK-OV-3 [14] = experiment: Cytotoxicity against human SK-OV3 cells by neutral red assay; type: functional, cell-based; how it was run: as §1
structure (smiles),measurement,setting,value
CC(C)C[C@H]1C[C@]2(CC[C@@H]3C[C@H]2C3(C)C)Oc2c(C=O)c(O)c(C=O)c(O)c21 [ROBUSTADIAL B],IC50,Leishmania donovani,16 µg/mL
same,IC90,Leishmania donovani,16 µg/mL
same,IC50,BT-549 [1],25 µg/mL
same,Activity,SK-OV-3 [2],inactive
same,IC50,Plasmodium falciparum [3],4.5 µg/mL
same,Activity,KB,inactive
same,Activity,[4],Not Active
same,Activity,SK-MEL [5],inactive
same,Selectivity index,[6],>5.6
same,Activity,Vero [7],Not Active
same,Selectivity index,[8],>5.3
same,Activity,Aspergillus fumigatus,inactive
same,IC50,Plasmodium falciparum [9],4.76 µg/mL
same,Activity,Cryptococcus neoformans,inactive
same,Activity,Candida albicans,inactive
CC(C)CC(=O)c1c(O)c(C=O)c(O)c2c1O[C@@]1(C)[C@H](CC[C@H]3[C@@H]1C3(C)C)C2,IC50,Leishmania donovani,5.5 µg/mL
same,IC90,Leishmania donovani,28 µg/mL
same,Activity,SK-OV-3 [2],inactive
same,IC50,Plasmodium falciparum [3],3.4 µg/mL
same,IC50,SK-MEL [10],25 µg/mL
same,Activity,KB,inactive
same,Activity,[4],Not Active
same,Selectivity index,[6],>7.4
same,Activity,Vero [7],Not Active
same,Selectivity index,[8],>9.3
same,Activity,Aspergillus fumigatus,inactive
same,IC50,Plasmodium falciparum [9],2.7 µg/mL
same,Activity,BT-549 [11],inactive
same,Activity,Cryptococcus neoformans,inactive
same,Activity,Candida albicans,inactive
CC(C)C[C@@H]1C[C@@]2(CC[C@@H]3C[C@H]2C3(C)C)Oc2c(C=O)c(O)c(C=O)c(O)c21 [ROBUSTADIAL A],IC50,Leishmania donovani,20 µg/mL
same,IC90,Leishmania donovani,39 µg/mL
same,IC50,BT-549 [1],19 µg/mL
same,IC50,Vero [12],19 µg/mL
same,IC50,Plasmodium falciparum [3],4.76 µg/mL
same,IC50,SK-MEL [10],> 25 µg/mL
same,Activity,KB,inactive
same,IC50,[13],17 µg/mL
same,Selectivity index,[6],4
same,Selectivity index,[8],6.8
same,IC50,SK-OV-3 [14],> 25 µg/mL
same,Activity,Aspergillus fumigatus,inactive
same,IC50,Plasmodium falciparum [9],2.8 µg/mL
same,Activity,Cryptococcus neoformans,inactive
same,Activity,Candida albicans,inactive
